Source: PubChem
This is a sample that favours compounds with a hit; in the whole collection about 2.2% have one here.
Scp1 inh = inhibitors of human Scp-1 phosphatase; Q9GZU7; Recombinant Scp1, phosphopeptide, malachite green phosphate absorbance; inhibition, % at 20 µM; 340,000 compounds, 0.88% hits; AID 493091;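 active means inhibition above about 50% at 20 µM, limit read from the data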
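Times: enzyme reaction 45 min at room temperature, colour 5 min, stabilisation 30 min. Material: SCP-1 catalytic fragment, aa 76-261. Medium: Acidic Tris acetate buffer with magnesium and detergent. Signal: colorimetric free-phosphate detection, absorbance 630 nm. Read-out basis: % inhibition of SCP-1 phosphate liberation. Reagent: Phosphorylated 17-residue peptide substrate.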
LMPTP inh = LMPTP (human) inhibition | AID 651560 | inhibition, % at 20 µM | recombinant LMPTP-A, OMFP fluorogenic substrate, fluorescence intensity | 360,000 compounds, 0.22% hits;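 active means compounds that cut the enzyme signal by at least half of the control window in the single-dose screen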
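test system = LMPTP-A | amount = 0.625 nM LMPTP-A final | reagent = fluorogenic phosphatase substrate OMFP at 400 µM final | incubation = 50 min at room temperature | benchmarks = no-enzyme low control, uninhibited high control | medium = Bis-Tris pH 6.0, DTT, detergent | signal = fluorescence intensity of OMFP turnover product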
STEP inh = inhibitors of human striatal-enriched phosphatase STEP; inhibition, % at 20 µM; recombinant STEP, OMFP fluorogenic substrate, fluorescence; AID 588621; P54829; 360,000 compounds, 0.25% hits;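 active means inhibition at 20 µM, scaled per plate between control wells, above about 37%, limit read from the data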
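System: isolated STEP enzyme; schedule: 20 min enzyme reaction at room temperature, protected from light; medium: Bis-Tris buffer pH 6.0, 2.5 mM DTT, 0.005% Tween 20; signal: fluorescence, 480/540 nm; dosing: single compound dose of 20 µM, 1% DMSO final; also added: OMFP substrate, 25 µM final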
DNMT1 block = blocks human DNA methyltransferase DNMT1; P26358; DNMT1 molecular beacon, Hinp1I cleavage, fluorescence; inhibition (reported as % activation of signal), % at 10 µM; 360,000 compounds, 0.83% hits; AID 588458; in the data active means inhibition above about 50%
Target sequence (P26358 504-1616 limits assumed): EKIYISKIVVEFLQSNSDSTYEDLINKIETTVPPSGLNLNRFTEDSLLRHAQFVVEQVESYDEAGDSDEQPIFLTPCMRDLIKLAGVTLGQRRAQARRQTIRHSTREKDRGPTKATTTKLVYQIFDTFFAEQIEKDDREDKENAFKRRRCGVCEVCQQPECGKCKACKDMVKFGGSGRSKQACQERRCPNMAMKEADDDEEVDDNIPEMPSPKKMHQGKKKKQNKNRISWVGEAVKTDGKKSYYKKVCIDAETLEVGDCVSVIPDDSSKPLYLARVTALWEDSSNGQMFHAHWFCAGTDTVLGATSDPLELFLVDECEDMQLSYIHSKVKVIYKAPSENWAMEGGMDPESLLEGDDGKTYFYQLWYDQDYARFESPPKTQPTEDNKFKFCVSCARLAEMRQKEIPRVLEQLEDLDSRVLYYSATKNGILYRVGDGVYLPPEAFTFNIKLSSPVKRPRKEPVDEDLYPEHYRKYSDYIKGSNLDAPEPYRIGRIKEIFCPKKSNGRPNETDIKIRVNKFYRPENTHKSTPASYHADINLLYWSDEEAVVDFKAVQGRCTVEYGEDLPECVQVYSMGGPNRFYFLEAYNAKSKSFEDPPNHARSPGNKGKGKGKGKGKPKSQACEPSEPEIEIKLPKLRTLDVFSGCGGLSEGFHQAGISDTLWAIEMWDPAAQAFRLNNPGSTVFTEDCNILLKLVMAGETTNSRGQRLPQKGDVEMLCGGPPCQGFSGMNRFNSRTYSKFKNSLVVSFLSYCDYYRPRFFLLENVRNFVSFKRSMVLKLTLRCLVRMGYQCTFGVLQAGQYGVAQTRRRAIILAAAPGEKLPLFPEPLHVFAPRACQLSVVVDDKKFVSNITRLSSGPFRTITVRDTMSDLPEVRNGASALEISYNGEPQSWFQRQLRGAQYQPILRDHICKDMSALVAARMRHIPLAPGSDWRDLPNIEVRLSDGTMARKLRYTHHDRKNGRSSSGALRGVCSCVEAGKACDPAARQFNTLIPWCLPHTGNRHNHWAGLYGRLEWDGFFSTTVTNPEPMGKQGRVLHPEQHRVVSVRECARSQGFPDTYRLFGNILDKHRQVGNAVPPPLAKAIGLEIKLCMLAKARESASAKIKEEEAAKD
GRK2 aptamer HTS = human GRK2 inhibition via aptamer displacement. P25098. bead flow cytometry, FAM-aptamer displacement from GRK2. inhibition of aptamer binding, % at 10 µM. 330,000 compounds, 0.59% hits;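 active means inhibition of aptamer binding above 40%, roughly 3 SD of noise, on plates passing a quality check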;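 further: median bead fluorescence of bound FAM aptamer so fluorescent compounds give negative values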
SUMO1 PPI mod = modulators of human SUMO1-mediated protein-protein interactions; P63165; SUMO1 binding to a labelled peptide, TR-FRET, 1 h; inhibition, % at 20 µM; 360,000 compounds, 0.33% hits; AID 602429; in the data active means inhibition above about 37%
STEP conf = STEP (human) phosphatase inhibition, single concentration confirmation. shares compounds with STEP inh. recombinant STEP, OMFP fluorogenic substrate, fluorescence. inhibition, % at 20 µM. 520 compounds, 32% hits; call rule not given here
Of the large screens only hits and unclear results are named; the others gave an inactive call (follow-up assays come after a bar, where shown).

COc1cc2ccccc2cc1C(=O)NC(=S)Nc1cccc(C(=O)O)c1	STEP inh 41.6 | STEP conf inactive
CC1=C(C(=O)Nc2ccc(CC(=O)NCc3ccccc3C)cc2)SCCO1	none
O=C(O)c1ccc(NC(=O)c2ccccc2NC(=O)c2cccc(F)c2)cc1	STEP inh 67.7 | STEP conf inactive
O=C1CCCc2c1sc1nc3n(c(=O)c21)CCCCC3	STEP inh 45.4 | STEP conf inactive
CCOC(=O)[C@]12CCCC=C1N(Cc1ccc(Cl)cc1Cl)C(=O)[C@H](CC(=O)N1CCN(C(=O)C3CC3)CC1)C2	none (no result: Scp1 inh, STEP inh, DNMT1 block, GRK2 aptamer HTS)
COc1ccc(CN2C(=O)CCC2(C)c2nnnn2-c2ccc3c(c2)OCCO3)cc1 (stereo not drawn)	none (no result: Scp1 inh, STEP inh, DNMT1 block, GRK2 aptamer HTS)
O=C(COC(=O)c1cccc(S(=O)(=O)N2CCCC2)c1)Nc1ccccc1	none
CCOc1ccccc1-c1noc(CCC(=O)NC2CCCCC2)n1	STEP inh 91.8 | STEP conf inactive
CCOc1ccc(CCNC(=O)CS(=O)(=O)Cc2nc(-c3ccc(OC)cc3)oc2C)cc1	STEP inh 44.0 | STEP conf 19.5
CC(=O)NCCC(=O)Nc1nc(-c2ccc3ccccc3c2)cs1	none (no result: GRK2 aptamer HTS)
N/C(=N\OC(=O)c1cccc2ccccc12)c1cccc([N+](=O)[O-])c1	STEP inh 61.7 | STEP conf 23.7
COc1ccc(CNC(=O)C2(C)Cc3c(-c4cccc(NC(C)=O)c4)ccnc3O2)cc1OC (stereo not drawn)	none (no result: Scp1 inh, GRK2 aptamer HTS)
COC(=O)C1=C(C)N=c2s/c(=C/c3ccoc3)c(=O)n2C1c1ccccc1 (stereo not drawn)	none
N#Cc1cc2cc3c(cc2nc1Cl)OCCO3	STEP inh 48.8 (no result: Scp1 inh, GRK2 aptamer HTS) | STEP conf inactive
Cc1cccc(C)c1-n1nnnc1-c1nc2cc3ccccc3cc2[nH]c1=O	none (no result: Scp1 inh, STEP inh, DNMT1 block, GRK2 aptamer HTS)
CC1(C)CC(=O)C=C(NNC(=O)c2ccc(N)cc2)C1	STEP inh 120.3 | STEP conf inactive
O=C(NN=Cc1ccccc1O)c1cccc([N+](=O)[O-])c1	Scp1 inh 96.7, LMPTP inh 81.8, STEP inh 59.3 (no result: GRK2 aptamer HTS) | STEP conf 100.3
CC(=O)n1cc([C@H]2C=C(C(=O)NCc3ccccc3)O[C@@H](OCc3ccc(CO)cc3)C2)c2ccccc21	none
COc1ccc(CCN2C(=O)CCC3=C2CCCC3=O)cc1OC	none (no result: Scp1 inh, GRK2 aptamer HTS)
O=C(NCc1ccco1)C1CCN(C(=O)c2ccc(Cl)cc2Cl)CC1	STEP inh 56.1 | STEP conf inactive
Cc1cc(C(=O)OCC(=O)N2CC(=O)Nc3ccccc32)no1	none
COc1ccc(OC)c(C(=O)c2ccccn2)c1	STEP inh 94.7 | STEP conf inactive
O=C(O)c1cccc(NC(=S)NC(NC(=O)c2cccc([N+](=O)[O-])c2)C(Cl)(Cl)Cl)c1 (stereo not drawn)	STEP inh 62.8, SUMO1 PPI mod 97.8 | STEP conf inactive
CCOCCCNC(=S)NC1CC2CCC(C1)N2Cc1ccccc1 (stereo not drawn)	STEP inh 55.4 | STEP conf inactive
CC(=O)Nc1ccc(/C=C2\Sc3ccccc3C2=O)cc1	STEP inh 42.6 | STEP conf inactive
O=C(NNC(=O)c1ccc(F)cc1F)c1ccc(-n2cnnn2)cc1	none
O=C(O)CCCCCn1c(SCc2cc(=O)n3cc(Cl)ccc3n2)nc2ccsc2c1=O	STEP inh 64.6 | STEP conf inactive
O=C(CCC(=O)NCCCc1ccccc1)NCCCc1ccccc1	STEP inh 119.3 | STEP conf inactive
CS(=O)(=O)N(Cc1ccc(C(=O)NCCSc2ccccn2)cc1)c1ccccc1	STEP inh 43.6 | STEP conf inactive
CCOC(=O)N1CCC(N(CCN(C)C)C(=S)Nc2ccccc2OCC)CC1	STEP inh 45.4 | STEP conf inactive
CCCCc1c(-c2cccc(Br)c2)ncn1CCc1ccccc1OC	none (no result: Scp1 inh, STEP inh, DNMT1 block, GRK2 aptamer HTS)
CCc1nc2ccc(C(=O)NCCCn3ccnc3)cn2c1N(C)CCCc1ccccc1	none (no result: Scp1 inh, GRK2 aptamer HTS)
COC(=O)c1ccc(/C=N/NC(=O)C2CC(=O)N(c3ccc(OC)cc3)C2)cc1 (stereo not drawn)	none
Cc1cccnc1NC(=O)CCNC(=O)c1ccc(Cl)cc1	none
CC(C)(C)C(=O)Nc1ccc(C(=O)Nc2cccc(Oc3ccc(C(=O)O)c(C(=O)O)c3)c2)cc1	STEP inh 60.3 | STEP conf 81.7
FC(F)(F)Oc1ccc(NC(=S)NCCCN2CCOCC2)cc1	STEP inh 41.2 | STEP conf inactive
CCCCCCCCSC1=CC(=O)C(OC)=C(OC)C1=O	none (no result: Scp1 inh, GRK2 aptamer HTS)
CC1=C(O)C(=O)C(C2=C(O)C(=O)C(C)=C(O)C2=O)=C(O)C1=O	STEP inh 65.1 (no result: GRK2 aptamer HTS) | STEP conf 21.2
CC(=O)Nc1cccc(-c2csc(C(O)c3ccc(F)cc3)n2)c1 (stereo not drawn)	none (no result: Scp1 inh, GRK2 aptamer HTS)
CCOCCC(=O)Nc1ccc2c(c1)c(=O)n(C)n2CC=C(C)C	none (no result: Scp1 inh, GRK2 aptamer HTS)
CCOC(=O)c1c(C)nc2sc3c(=O)[nH]cnc3c2c1-c1ccc(OC)cc1	none
CC(C)C1C(=O)N(Cc2cn(Cc3ccco3)nn2)CCS(=O)(=O)N1Cc1ccc(-c2ccc(F)cc2)cc1 (stereo not drawn)	none (no result: Scp1 inh, GRK2 aptamer HTS)
Cc1csc(NC(=O)C2(C)CCN2C(=O)C(C)C)c1C#N (stereo not drawn)	none (no result: Scp1 inh, GRK2 aptamer HTS)
Cc1ccccc1-n1nc(CSc2nc3ccccc3[nH]2)c(-c2ccccc2)c1N	STEP inh 58.2 | STEP conf inactive
Cc1c(C)c2ccc(OCC(=O)Nc3ccc(S(N)(=O)=O)cc3)c(C)c2oc1=O	STEP inh 46.4 | STEP conf 74.3
O=C(CCCN1C(=O)/C(=C\c2ccccc2)SC1=S)Nc1ccc(O)cc1C(=O)O	none
CCOC(=O)C1(C)CCCN1C(=O)c1snnc1C (stereo not drawn)	none (no result: Scp1 inh, GRK2 aptamer HTS)
O=C1CSc2cc(Cl)ccc2N1	STEP inh 37.4 (no result: GRK2 aptamer HTS) | STEP conf inactive
Cc1noc(C)c1C(=O)OC(C)C(=O)c1c[nH]c2ccccc12 (stereo not drawn)	none (no result: Scp1 inh, GRK2 aptamer HTS)
CCN(CC)S(=O)(=O)c1ccc2oc(C(=O)NCc3ccc(C)cc3)c(C)c2c1	STEP inh 60.7 | STEP conf inactive
CC(C)[C@H](NC(=O)N1CC(=O)Nc2ccccc21)C(=O)Nc1nccs1	STEP inh 92.0 | STEP conf inactive
S=C(NCCN1CCOCC1)C(=S)NCCN1CCOCC1	STEP inh 41.5 (no result: GRK2 aptamer HTS) | STEP conf inactive
Cc1ccc(C(=O)N/N=C\c2ccc(-c3ccc([N+](=O)[O-])cc3)o2)cn1	STEP inh 59.5 | STEP conf inactive
CCN1CCN(C(=S)c2ccc(SC)cc2)CC1	STEP inh 67.0 | STEP conf inactive
O=C(NCC1CC1)c1cc(-c2ccccc2)nn1CC1CC(c2cccnc2)=NO1 (stereo not drawn)	none
